Data from ChEMBL document CHEMBL4007420, “Structural Optimization and Pharmacological Evaluation of Inhibitors Targeting Dual-Specificity Tyrosine Phosphorylation-Regulated Kinases (DYRK) and CDC-like kinases (CLK) in Glioblastoma” (J Med Chem, 2017).
Each block holds one compound with its values, some of them ahead of it. Calls of active or inactive are those of the source. No cut-off for these calls is given here.

Assays:
[1] = molecular target: T1, Dual specificity tyrosine-phosphorylation-regulated kinase 4 (Homo sapiens, UniProt Q9NR20); test: Inhibition of full-length recombinant human GST-tagged DYRK4 expressed in baculovirus infected insect cells using DYRKtide as substrate after 5 mins in presence of [gamma-33P]ATP by liquid scintillation counting
T1 sequence (Q9NR20 whole entry): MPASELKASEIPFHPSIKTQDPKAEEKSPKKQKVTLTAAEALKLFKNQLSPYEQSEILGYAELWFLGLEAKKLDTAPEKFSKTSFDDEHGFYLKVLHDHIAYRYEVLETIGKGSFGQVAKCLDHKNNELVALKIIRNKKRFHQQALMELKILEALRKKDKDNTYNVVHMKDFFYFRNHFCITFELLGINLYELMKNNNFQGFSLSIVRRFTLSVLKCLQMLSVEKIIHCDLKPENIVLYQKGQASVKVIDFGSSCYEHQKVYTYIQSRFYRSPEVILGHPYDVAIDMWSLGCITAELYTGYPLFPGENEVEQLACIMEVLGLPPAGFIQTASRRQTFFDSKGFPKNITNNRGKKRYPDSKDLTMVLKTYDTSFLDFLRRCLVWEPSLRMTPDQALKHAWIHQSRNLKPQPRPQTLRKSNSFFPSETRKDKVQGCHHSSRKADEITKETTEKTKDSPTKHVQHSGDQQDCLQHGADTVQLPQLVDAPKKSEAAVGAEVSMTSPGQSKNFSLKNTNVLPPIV

[2] = molecular target: T2, Dual specificity tyrosine-phosphorylation-regulated kinase 3 (Homo sapiens, UniProt O43781); test: Inhibition of full-length recombinant human GST-tagged DYRK3 expressed in Escherichia coli using woodtide as substrate after 30 mins in presence of [gamma-33P]ATP
T2 sequence (O43781 whole entry): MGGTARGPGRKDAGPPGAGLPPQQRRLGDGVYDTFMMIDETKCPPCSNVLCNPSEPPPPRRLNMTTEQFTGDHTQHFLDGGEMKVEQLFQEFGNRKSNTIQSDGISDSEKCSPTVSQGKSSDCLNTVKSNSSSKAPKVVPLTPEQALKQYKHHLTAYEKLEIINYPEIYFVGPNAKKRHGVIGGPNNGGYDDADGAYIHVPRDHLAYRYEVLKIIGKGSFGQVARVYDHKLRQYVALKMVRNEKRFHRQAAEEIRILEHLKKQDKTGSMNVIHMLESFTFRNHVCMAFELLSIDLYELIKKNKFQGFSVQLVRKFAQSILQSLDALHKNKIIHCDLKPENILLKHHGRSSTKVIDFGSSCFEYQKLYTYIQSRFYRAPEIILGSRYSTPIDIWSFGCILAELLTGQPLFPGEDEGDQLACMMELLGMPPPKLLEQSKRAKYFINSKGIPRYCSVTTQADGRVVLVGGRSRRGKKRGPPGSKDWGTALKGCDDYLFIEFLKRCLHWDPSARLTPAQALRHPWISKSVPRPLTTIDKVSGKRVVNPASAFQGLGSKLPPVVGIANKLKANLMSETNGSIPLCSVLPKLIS

[3] = Cytotoxicity against patient-derived WK1 cells assessed as reduction in cell viability after 5 days by Alamar blue assay; type: functional, cell-based; conditions: Homo sapiens, WK1, 120 h
Procedure, shortened: (§1)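 The patient-derived glioblastoma lines were grown as stem cells under defined conditions to keep the phenotype and genotype of the resected tumours. Viability after treatment was read with Alamar blue.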

[4] = (§2) Anticlonogenic activity against patient-derived RN1 cells after 10 to 12 days by toluidine blue staining based assay; type: functional, cell-based, Homo sapiens
Procedure, shortened: (§3)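 Cells were exposed to compound for 10 days, then colonies were fixed, stained with Toluidine Blue and counted. […] Values are mean ± SEM of 3 independent experiments, each in duplicate, with one-way ANOVA and Dunnett's test against vehicle.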

RN1 = test: as §2; type: functional, cell-based; conditions: Homo sapiens; procedure, shortened: as §3
[5] = Cytotoxicity against patient-derived RN1 cells assessed as reduction in cell viability after 3 days by Alamar blue assay; type: functional, cell-based; conditions: Homo sapiens, RN1, 72 h; procedure, shortened: as §1
[6] = molecular target: Dual specificity tyrosine-phosphorylation-regulated kinase 1A (Homo sapiens, UniProt Q13627); test: Inhibition of DYRK1A (unknown origin) using woodtide as substrate after 10 mins in presence of [gamma-33P]ATP by microbeta scintillation counting
[7] = molecular target: T3, Dual specificity tyrosine-phosphorylation-regulated kinase 2 (Homo sapiens, UniProt Q92630); test: Inhibition of DYRK2 (unknown origin) using woodtide as substrate after 40 mins in presence of [gamma-33P]ATP by microbeta scintillation counting
T3 sequence (Q92630 whole entry): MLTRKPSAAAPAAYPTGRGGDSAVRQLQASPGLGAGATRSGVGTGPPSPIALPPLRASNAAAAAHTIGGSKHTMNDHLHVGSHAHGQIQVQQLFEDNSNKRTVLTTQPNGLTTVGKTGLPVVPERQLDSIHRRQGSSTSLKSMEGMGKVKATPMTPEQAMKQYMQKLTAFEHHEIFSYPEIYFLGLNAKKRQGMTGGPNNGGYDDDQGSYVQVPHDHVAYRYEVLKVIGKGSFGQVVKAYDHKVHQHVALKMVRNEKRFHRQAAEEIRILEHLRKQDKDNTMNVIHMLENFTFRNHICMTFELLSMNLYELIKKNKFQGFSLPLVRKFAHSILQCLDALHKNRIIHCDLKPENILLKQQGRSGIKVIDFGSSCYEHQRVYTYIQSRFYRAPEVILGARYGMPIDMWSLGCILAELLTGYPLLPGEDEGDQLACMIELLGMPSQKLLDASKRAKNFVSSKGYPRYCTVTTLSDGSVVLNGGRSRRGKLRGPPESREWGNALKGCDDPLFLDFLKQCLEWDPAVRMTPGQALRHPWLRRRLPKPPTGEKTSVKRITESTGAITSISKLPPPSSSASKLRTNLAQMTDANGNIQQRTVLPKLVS

A 172 [8] = test: Antimigratory activity in human A172 cells assessed as velocity of migration at 10 uM measured up to 20 hrs by wound scratch assay (reference value: 2650 to 3123 micrometer/hr); type: functional
Procedure, shortened: (§4)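 Wound-healing migration assay: cell movement across the wound is measured as velocity (µm/h). Compounds were tested at 0, 1.0, 5.0 and 10.0 µM. Values are mean ± SEM of 3 independent experiments.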

A 172 [9] = test: Antiinvasive activity in human A172 cells assessed as velocity of invasion at 5 uM measured up to 20 hrs by matrigel assay (reference value: 2659 to 3047 micrometer/hr); type: functional
[10] = Cytotoxicity against patient-derived SJH1 cells assessed as reduction in cell viability after 3 days by Alamar blue assay; type: functional, cell-based; conditions: Homo sapiens, SJH1, 72 h; procedure, shortened: as §1
U-251 [11] = test: Antiinvasive activity in human U251 cells assessed as velocity of invasion at 5 uM measured up to 20 hrs by matrigel assay (reference value: 1151 to 1710 micrometer/hr); type: functional
A 172 [12] = test: Antiinvasive activity in human A172 cells assessed as velocity of invasion at 1 uM measured up to 20 hrs by matrigel assay (reference value: 2659 to 3047 micrometer/hr); type: functional
[13] = Cytotoxicity against patient-derived JK2 cells assessed as reduction in cell viability after 3 days by Alamar blue assay; type: functional, cell-based; conditions: Homo sapiens, JK2, 72 h; procedure, shortened: as §1
A 172 [14] = test: Antimigratory activity in human A172 cells assessed as velocity of migration at 5 uM measured up to 20 hrs by wound scratch assay (reference value: 2650 to 3123 micrometer/hr); type: functional; procedure, shortened: as §4
U-251 [15] = test: Antiinvasive activity in human U251 cells assessed as velocity of invasion at 1 uM measured up to 20 hrs by matrigel assay (reference value: 1151 to 1710 micrometer/hr); type: functional
Homo sapiens = species on record: Homo sapiens; test: Inhibition of tubulin (unknown origin) polymerization
[16] = molecular target: Dual specificity tyrosine-phosphorylation-regulated kinase 1B (Homo sapiens, UniProt Q9Y463); test: Inhibition of DYRK1B (unknown origin) using woodtide as substrate after 40 mins in presence of [gamma-33P]ATP by microbeta scintillation counting
Chain of Dual specificity tyrosine-phosphorylation-regulated kinase 1B (Q9Y463 whole entry): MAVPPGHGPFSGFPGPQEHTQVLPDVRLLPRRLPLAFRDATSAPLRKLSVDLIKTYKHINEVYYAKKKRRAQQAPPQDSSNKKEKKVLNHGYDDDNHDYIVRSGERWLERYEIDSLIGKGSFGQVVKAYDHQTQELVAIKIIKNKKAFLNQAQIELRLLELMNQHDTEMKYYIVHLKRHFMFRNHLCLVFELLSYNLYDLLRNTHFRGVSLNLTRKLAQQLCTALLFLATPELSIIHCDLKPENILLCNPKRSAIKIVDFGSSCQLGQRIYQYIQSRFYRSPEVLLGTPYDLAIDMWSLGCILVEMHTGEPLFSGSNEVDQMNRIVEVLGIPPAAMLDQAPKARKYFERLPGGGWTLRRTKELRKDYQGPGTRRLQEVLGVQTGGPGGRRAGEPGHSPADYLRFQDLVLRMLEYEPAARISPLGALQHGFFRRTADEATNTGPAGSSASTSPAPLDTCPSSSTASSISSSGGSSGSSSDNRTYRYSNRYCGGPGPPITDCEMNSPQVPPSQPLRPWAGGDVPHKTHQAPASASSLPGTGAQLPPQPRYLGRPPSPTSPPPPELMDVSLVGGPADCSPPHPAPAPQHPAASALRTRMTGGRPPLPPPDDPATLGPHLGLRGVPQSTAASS

U-251 [17] = test: Antimigratory activity in human U251 cells assessed as velocity of migration at 10 uM measured up to 20 hrs by wound scratch assay (reference value: 2159 to 2653 micrometer/hr); type: functional; procedure, shortened: as §4
[18] = Antimigratory activity in patient-derived RN1 cells assessed as velocity of migration at 1 uM measured up to 20 hrs by wound scratch assay (reference value: 937 to 1174 micrometer/hr); type: functional, Homo sapiens; procedure, shortened: as §4
U-251 [19] = test: Antimigratory activity in human U251 cells assessed as velocity of migration at 1 uM measured up to 20 hrs by wound scratch assay (reference value: 2159 to 2653 micrometer/hr); type: functional; procedure, shortened: as §4
[20] = molecular target: Dual specificity protein kinase CLK1 (Homo sapiens, UniProt P49759); test: Inhibition of CLK1 (unknown origin) using KKGRSRSRSRSRSR as substrate after 40 mins in presence of [gamma-33P]ATP by microbeta scintillation counting
Chain of Dual specificity protein kinase CLK1 (P49759 whole entry): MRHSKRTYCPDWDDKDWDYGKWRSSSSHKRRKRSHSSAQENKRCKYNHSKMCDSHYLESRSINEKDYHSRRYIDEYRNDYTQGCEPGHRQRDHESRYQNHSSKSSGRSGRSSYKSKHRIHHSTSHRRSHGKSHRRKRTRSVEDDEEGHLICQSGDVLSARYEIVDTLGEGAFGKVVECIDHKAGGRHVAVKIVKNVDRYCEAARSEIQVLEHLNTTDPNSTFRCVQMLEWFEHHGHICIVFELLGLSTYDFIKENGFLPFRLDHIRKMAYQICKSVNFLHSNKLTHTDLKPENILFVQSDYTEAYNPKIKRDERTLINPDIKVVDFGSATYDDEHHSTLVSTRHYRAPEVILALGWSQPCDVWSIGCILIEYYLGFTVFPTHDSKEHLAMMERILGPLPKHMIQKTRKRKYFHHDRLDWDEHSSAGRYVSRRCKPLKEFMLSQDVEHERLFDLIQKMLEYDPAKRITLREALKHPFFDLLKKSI
Procedure, shortened: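 CLK1 was assayed with RS peptide substrate at 100 µM ATP.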

U-251 [21] = test: Cytotoxicity against human U251 cells assessed as reduction in cell viability after 3 days by Alamar blue assay; type: functional, cell-based; conditions: U-251, 72 h
A 172 [22] = test: Antiinvasive activity in human A172 cells assessed as velocity of invasion at 10 uM measured up to 20 hrs by matrigel assay (reference value: 2659 to 3047 micrometer/hr); type: functional
[23] = Antimigratory activity in patient-derived RN1 cells assessed as velocity of migration at 10 uM measured up to 20 hrs by wound scratch assay (reference value: 937 to 1174 micrometer/hr); type: functional, Homo sapiens; procedure, shortened: as §4
A 172 [24] = test: Cytotoxicity against human A172 cells assessed as reduction in cell viability after 3 days by Alamar blue assay; type: functional, cell-based; conditions: A 172, 72 h
A 172 [25] = test: Antimigratory activity in human A172 cells assessed as velocity of migration at 1 uM measured up to 20 hrs by wound scratch assay (reference value: 2650 to 3123 micrometer/hr); type: functional; procedure, shortened: as §4
U-251 [26] = test: Antiinvasive activity in human U251 cells assessed as velocity of invasion at 10 uM measured up to 20 hrs by matrigel assay (reference value: 1151 to 1710 micrometer/hr); type: functional
U-251 [27] = test: Antimigratory activity in human U251 cells assessed as velocity of migration at 5 uM measured up to 20 hrs by wound scratch assay (reference value: 2159 to 2653 micrometer/hr); type: functional; procedure, shortened: as §4
[28] = Antimigratory activity in patient-derived RN1 cells assessed as velocity of migration at 5 uM measured up to 20 hrs by wound scratch assay (reference value: 937 to 1174 micrometer/hr); type: functional, Homo sapiens; procedure, shortened: as §4

Structure (SMILES): COc1ccc2c(c1)[nH]c1c(C)nccc12 [HARMINE]
IC50 [1]: 80000 nM
IC50 [2]: 410 nM

EC50 [4]: 2100 nM
IC50 [6]: 6.6 nM
IC50 [7]: 536 nM
inhibition (Homo sapiens): inactive
IC50 [16]: 38 nM
IC50 [20]: 35 nM
Structure (SMILES): CC(=O)Nc1ccc(-c2cnc3[nH]cc(-c4ccc(O)cc4)c3c2)cc1
EC50 [3]: 900 nM
Activity (RN1): Dose-dependent effect
EC50 [5]: 2100 nM
Activity (A 172 [8]): 651 um/hr
Activity (A 172 [9]): 2027 um/hr
EC50 [10]: 5100 nM
Activity (U-251 [11]): 34 um/hr
Activity (A 172 [12]): 2731 um/hr
EC50 [13]: 8600 nM
Activity (A 172 [14]): 2296 um/hr
Activity (U-251 [15]): 736 um/hr
Activity (U-251 [17]): 111 um/hr
Activity [18]: 332 um/hr
Activity (U-251 [19]): 1125 um/hr
EC50 (U-251 [21]): 1600 to 4600 nM
Activity (A 172 [22]): 1718 um/hr
Activity [23]: 196 um/hr
EC50 (A 172 [24]): 1600 to 4600 nM
Activity (A 172 [25]): 2891 um/hr
Activity (U-251 [26]): -118 um/hr
Activity (U-251 [27]): 173 um/hr
Activity [28]: 210 um/hr
